Assay [1] concerns Lactuca sativa. In words: Inhibition of hypocotyl elongation of lettuce seedlings at 100 mg/L after 4 days under 100 uE/m'2 light relative to control. It is filed as functional. The method, boiled down:
(§1)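 Lactuca sativa cv. Kingcisco seeds sown on filter paper wetted with deionized water, 1 day at 24 °C in continuous light (100 μE/m² s). Uniform seedlings (radicles 2 mm) moved to small dishes on filter paper with 1 mL deionized water containing test compound, kept 4 days at 24 °C in continuous light. Hypocotyl and root lengths measured; mean compared with untreated control; triplicate experiments.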

Assay [2] concerns Lactuca sativa. In words: Induction of root elongation in lettuce seedlings at 1 to 100 mg/L after 4 days under 100 uE/m'2 light. The assay is classed as functional, organism-based. The method, boiled down:
as §1

Assay [3] relates to Lactuca sativa. In words: Induction of root elongation in lettuce seedlings at 100 mg/L after 4 days under 100 uE/m'2 light relative to control. The assay is classed as functional. The method, boiled down:
as §1

In assay [4] the test system is Lactuca sativa. In words: Inhibition of hypocotyl elongation in lettuce seedlings at 1 to 100 mg/L after 4 days under 100 uE/m'2 light relative to control. The assay is classed as functional, organism-based. The method, boiled down: as §1
In assay [5] the test system is Lactuca sativa. In words: Inhibition of root elongation in lettuce seedlings at 1 to 100 mg/L after 4 days under 100 uE/m'2 light. It is filed as functional, organism-based. The method, boiled down: as §1
Assay [6] has as its system Lactuca sativa. In words: Induction of hypocotyl elongation in lettuce seedlings at 1 mg/L after 4 days under 100 uE/m'2 light. It is filed as functional. The method, boiled down:
as §1

Assay [7] has as its system Lactuca sativa. In words: Induction of hypocotyl elongation in lettuce seedlings at 10 mg/L after 4 days under 100 uE/m'2 light. It is filed as functional. The method, boiled down:
as §1

The subject of assay [8] is Lactuca sativa. In words: Induction of hypocotyl elongation in lettuce seedlings at 100 mg/L after 4 days under 100 uE/m'2 light. The assay is classed as functional. The method, boiled down:
as §1

Calls of active or inactive are those of the source. No cut-off for these calls is given here.

On to `CC(C)C[C@H]1NC(=O)[C@H](Cc2c[nH]c3ccccc23)NC1=O`, for which the outcome in assay [1] was inactive. In addition, in assay [2], the result was Active. Also, in assay [3], the Activity stood at 164%.
In the same order, the values of `CC[C@H](C)[C@H]1NC(=O)[C@H](Cc2c[nH]c3ccccc23)NC1=O` are “inactive”, “Active” and 167%.
In the case of `O=C(O)Cc1c[nH]c2ccccc12`, the outcome in assay [4] and in assay [5] was Active.
A word on the inhibition: it is the drop in the measured response relative to a control, in per cent. Read a high inhibition as a strong effect. For the compound `C=CC(C)(C)[C@@]12C[C@H]3C(=O)N[C@H](C(C)C)C(=O)N3[C@@H]1Nc1ccccc12` [BREVICOMPANINE], testing at 100 µg/mL in assay [1] (96 h) gave an inhibition of 46%. Moreover, in assay [2], the outcome was Active. In addition, the Activity in assay [3] was 212%.
For the compound `C=C1C[C@]23C[C@@]1(O)CC[C@H]2[C@@]12C=C[C@H](O)[C@](C)(C(=O)O1)C2[C@@H]3C(=O)O` (stereo partly specified) [GIBBERELLINE], the Activity in assay [6] came to 433%; in assay [7] it was 433%; in assay [8] it was 433%; in assay [3], 164%. In addition, the outcome in assay [2] was Active.

Values taken from ChEMBL document CHEMBL1158691, “Brevicompanine C, cyclo-(D-Ile-L-Trp), and cyclo-(D-Leu-L-Trp), plant growth regulators from Penicillium brevi-compactum” (2005).
